The target in one data set is Cytochrome P450 3A4 (Homo sapiens, UniProt P08684). Briefly: Time dependent inhibition of CYP3A4 in human liver microsomes using testosterone as substrate by LC-MS-MS analysis relative to control. It counts as ADME, Microsome. An outline of the steps:
(§1)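 CYP3A4 metabolism of testosterone was measured after 0 or 30 min preincubation of enzyme with test article at the indicated concentration. Activity lost via preincubation, relative to the zero-minute control with the same inhibitor, was the end point. 6β-OH testosterone was detected by LC-MS/MS with cortisone as internal standard.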
(In general: Liver microsomes are a subcellular fraction often used to study metabolism.)

Data set [1] concerns the target T1, CYP3A4 (Homo sapiens, UniProt P08684). Kind of data set: Inhibition of CYP3A4 in human liver microsomes using testosterone as substrate at 10 uM by LC-MS-MS analysis relative to control. Type of data set: ADME, Microsome. Conditions: probe testosterone; call rule not given here.
For data set [2], the target named is T1, CYP3A4. Kind of data set: Time dependent inhibition of CYP3A4 in human liver microsomes using testosterone as substrate at 10 uM preincubated for 30 mins by LC-MS-MS analysis relative to control. Type of data set: ADME, Microsome. The settings on record: probe testosterone, read-out: TDI. The essentials:
as §1

For data set [3], the target named is Voltage-gated inwardly rectifying potassium channel KCNH2 (Homo sapiens, UniProt Q12809). Kind of data set: Inhibition of human ERG.
Data set [4] is described as follows: Oral bioavailability in dog. Type of data set: ADME, organism-based, Canis lupus familiaris. The settings on record: in vivo.
Data set [5] is described as follows: Half life in dog. Type of data set: ADME, organism-based, Canis lupus familiaris. Conditions: in vivo.
The nature of data set [6]: Plasma clearance in dog. Type of data set: ADME, organism-based, Canis lupus familiaris.
A short description of data set [7]: Volume of distribution at steady state in dog. Type of data set: ADME, organism-based, Canis lupus familiaris. Conditions: in vivo, read-out: Vdss.
Data set [8] is described as follows: Oral bioavailability in rat. It counts as ADME, organism-based. The settings on record: in vivo.
Data set [9] can be described thus: Half life in rat. Type of data set: ADME, organism-based. Conditions: in vivo.
Data set [10] in a line: Volume of distribution at steady state in rat. It counts as ADME, organism-based. The settings on record: in vivo, read-out: Vdss.
Data set [11] can be described thus: Plasma clearance in rat. It counts as ADME, organism-based.

T1 sequence (P08684 whole entry): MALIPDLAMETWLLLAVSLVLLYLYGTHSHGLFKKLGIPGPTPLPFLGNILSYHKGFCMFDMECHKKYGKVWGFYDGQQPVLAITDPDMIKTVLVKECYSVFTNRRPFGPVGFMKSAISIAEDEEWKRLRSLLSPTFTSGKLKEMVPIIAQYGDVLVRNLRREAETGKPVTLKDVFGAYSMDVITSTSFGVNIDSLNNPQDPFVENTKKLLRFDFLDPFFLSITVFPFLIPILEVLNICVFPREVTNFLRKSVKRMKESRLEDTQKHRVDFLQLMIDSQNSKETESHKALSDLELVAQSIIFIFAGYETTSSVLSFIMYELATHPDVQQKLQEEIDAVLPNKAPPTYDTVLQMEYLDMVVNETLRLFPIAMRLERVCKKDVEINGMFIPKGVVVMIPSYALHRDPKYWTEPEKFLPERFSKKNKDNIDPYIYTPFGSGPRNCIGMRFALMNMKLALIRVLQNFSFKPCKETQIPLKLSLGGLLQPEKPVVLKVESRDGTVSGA
Cytochrome P450 3A4, sequence (P08684 whole entry): as above
Voltage-gated inwardly rectifying potassium channel KCNH2, sequence (Q12809 whole entry): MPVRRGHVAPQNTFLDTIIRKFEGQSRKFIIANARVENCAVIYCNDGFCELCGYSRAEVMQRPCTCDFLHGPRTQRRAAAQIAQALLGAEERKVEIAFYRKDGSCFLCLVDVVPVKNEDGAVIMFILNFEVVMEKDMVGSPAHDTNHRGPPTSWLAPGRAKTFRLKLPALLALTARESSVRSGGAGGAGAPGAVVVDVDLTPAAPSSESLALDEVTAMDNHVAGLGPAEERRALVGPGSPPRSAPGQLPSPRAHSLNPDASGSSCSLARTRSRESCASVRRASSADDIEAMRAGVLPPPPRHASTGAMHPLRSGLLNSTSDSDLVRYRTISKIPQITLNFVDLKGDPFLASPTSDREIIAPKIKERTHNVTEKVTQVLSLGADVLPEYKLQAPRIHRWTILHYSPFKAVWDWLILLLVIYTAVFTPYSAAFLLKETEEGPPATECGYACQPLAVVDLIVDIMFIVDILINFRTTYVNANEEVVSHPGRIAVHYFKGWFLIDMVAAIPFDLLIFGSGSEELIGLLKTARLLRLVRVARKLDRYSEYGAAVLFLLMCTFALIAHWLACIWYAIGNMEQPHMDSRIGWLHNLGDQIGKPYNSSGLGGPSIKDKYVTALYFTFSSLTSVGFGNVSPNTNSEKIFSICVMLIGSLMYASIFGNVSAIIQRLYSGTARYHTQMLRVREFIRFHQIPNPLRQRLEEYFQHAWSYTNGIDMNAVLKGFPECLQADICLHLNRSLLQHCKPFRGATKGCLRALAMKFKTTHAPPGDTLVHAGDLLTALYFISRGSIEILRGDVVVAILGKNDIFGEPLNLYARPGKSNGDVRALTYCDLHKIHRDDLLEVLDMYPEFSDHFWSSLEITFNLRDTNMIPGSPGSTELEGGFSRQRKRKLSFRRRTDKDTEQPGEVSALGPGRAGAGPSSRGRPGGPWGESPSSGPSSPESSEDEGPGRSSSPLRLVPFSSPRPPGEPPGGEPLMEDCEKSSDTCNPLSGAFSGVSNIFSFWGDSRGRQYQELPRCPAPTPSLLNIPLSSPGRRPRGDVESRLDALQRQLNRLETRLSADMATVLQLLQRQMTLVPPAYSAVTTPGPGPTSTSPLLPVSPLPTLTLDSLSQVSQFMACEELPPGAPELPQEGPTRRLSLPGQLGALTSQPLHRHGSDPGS

At Cytochrome P450 3A4, `Cn1cc(-c2cnc3ccc4ccc(CC(=O)NCc5ccccn5)cc4c(=O)c3c2)cn1` had a TDI of less than 10%.

The molecule `Cn1cc(-c2cnc3ccc4ccc(CS(=O)(=O)NCC5COCCO5)cc4c(=O)c3c2)cn1` (stereo not drawn) gave an inhibition at 10 µM against CYP3A4 [1] of 0%. For the same molecule, at CYP3A4 [2], the inhibition at 30 min, 10 µM turned out to be 35%.

On CYP3A4 [1], `Cn1cc(-c2cnc3ccc4ccc(CS(=O)(=O)N[C@@H]5CCCC[C@H]5N)cc4c(=O)c3c2)cn1` returned an inhibition at 10 µM of 30%. In addition, on CYP3A4 [2], the inhibition at 30 min, 10 µM stood at 30%.

Broadly, the bioavailability is the share of a dose that reaches the circulation, judged against a reference dose that is usually intravenous. Read a low bioavailability as little systemic uptake. Broadly, the half-life is how long it takes for the measured level to halve. A high value points to slow decline. Usually clearance stands for the rate of elimination divided by the concentration. As to `CN(C)S(=O)(=O)Nc1ccc2ccc3ncc(-c4cnn(C)c4)cc3c(=O)c2c1`, the “inhibition (INH)” value in data set [3] is listed as “Not Active”. Also, the bioavailability in data set [4] came to 16%; in [8] it was 24%. Further, the results for the half-life in [5] and in [9] were 48 min and 42 min, respectively. The clearance was 57 mL/min/kg in data set [6] and 40 mL/min/kg in data set [11]. The Vd in data set [7] came to 3.5 L/kg; in data set [10], 2.5 L/kg. Further, the inhibition at 30 min, 10 µM on CYP3A4 [2] is 30%.

Consider `Cn1cc(-c2cnc3ccc4ccc(CS(=O)(=O)NCC5CCCCN5)cc4c(=O)c3c2)cn1` (stereo not drawn), for which the inhibition at 10 µM against CYP3A4 [1] was 29%. Moreover, at CYP3A4 [2], the inhibition at 30 min, 10 µM was found to be 1%.

On CYP3A4 [1], `Cn1cc(-c2cnc3ccc4ccc(CS(=O)(=O)NCc5cccnc5)cc4c(=O)c3c2)cn1` showed an inhibition at 10 µM of 30%. For the same molecule, the inhibition at 30 min, 10 µM at CYP3A4 [2] is 0%.

In the case of `CCCNS(=O)(=O)Cc1ccc2ccc3ncc(-c4cnn(C)c4)cc3c(=O)c2c1`, the inhibition at 10 µM on CYP3A4 [1] was 21%. Besides, the inhibition at 30 min, 10 µM at CYP3A4 [2] was determined as 15%.

On CYP3A4 [1], `Cn1cc(-c2cnc3ccc4ccc(CS(=O)(=O)NCCc5ccccn5)cc4c(=O)c3c2)cn1` yielded an inhibition at 10 µM of 14%. For the same molecule, on CYP3A4 [2], the inhibition at 30 min, 10 µM is 9%.

The molecule `Cn1cc(-c2cnc3ccc4ccc(CS(=O)(=O)NCc5ccc(F)cc5F)cc4c(=O)c3c2)cn1` yielded an inhibition at 10 µM against CYP3A4 [1] of 42%. The inhibition at 30 min, 10 µM on CYP3A4 [2] was 17%.

Consider `Cn1cc(-c2cnc3ccc4ccc(CS(=O)(=O)NCc5ccccc5Cl)cc4c(=O)c3c2)cn1`, for which the inhibition at 10 µM on CYP3A4 [1] turned out to be 17%. The inhibition at 30 min, 10 µM on CYP3A4 [2] amounted to 0%.

`Cn1cc(-c2cnc3ccc4ccc(CC(N)=O)cc4c(=O)c3c2)cn1`: at Cytochrome P450 3A4, the TDI is given as less than 10%.
